# In ChEMBL document CHEMBL1833957, “P1-substituted symmetry-based human immunodeficiency virus protease inhibitors with potent antiviral activity against drug-resistant viruses” (J Med Chem, 2011):
# System: Human immunodeficiency virus 1
# Assay: Antiviral activity against HIV1 B26 harboring protease L33F, K45I, M46I, I50V, A71V and V82F mutant infected in human MT4 cells assessed as inhibition of virus-induced cell death after 5 days by MTT assay relative to wild type HIV1 pNL4-3
# Format: functional
# Conditions: not given
row,Compound,fold change (FC)
1,COC(=O)N[C@H](C(=O)N[C@@H](Cc1ccccc1)C[C@H](O)[C@H](Cc1ccc(-c2ccc(CO)cc2)cc1)NC(=O)[C@@H](NC(=O)OC)C(C)(C)C)C(C)(C)C,2
2,COC(=O)N[C@H](C(=O)N[C@@H](Cc1ccccc1)C[C@H](O)[C@H](Cc1ccc(-c2ccnc(F)c2)cc1)NC(=O)[C@@H](NC(=O)OC)C(C)(C)C)C(C)(C)C,10
3,COC(=O)N[C@H](C(=O)N[C@@H](Cc1ccccc1)C[C@H](O)[C@H](Cc1ccc(-c2ccc(N)cc2)cc1)NC(=O)[C@@H](NC(=O)OC)C(C)(C)C)C(C)(C)C,9
4,COC(=O)N[C@H](C(=O)N[C@@H](Cc1ccccc1)C[C@H](O)[C@H](Cc1ccc(-c2ccccn2)cc1)NC(=O)[C@@H](NC(=O)OC)C(C)(C)C)C(C)(C)C,29

# System: not listed separately
# Assay: Oral bioavailability in rat at 5 mg/kg
# Format: ADME, organism-based
# Conditions: in vivo
row,Compound,bioavailability
1,COC(=O)N[C@H](C(=O)N[C@@H](Cc1ccccc1)C[C@H](O)[C@H](Cc1ccc(-c2cnc3ccccc3c2)cc1)NC(=O)[C@@H](NC(=O)OC)C(C)(C)C)C(C)(C)C,1%
2,COC(=O)N[C@H](C(=O)N[C@@H](Cc1ccccc1)C[C@H](O)[C@H](Cc1ccc(-c2ccc(CO)cc2)cc1)NC(=O)[C@@H](NC(=O)OC)C(C)(C)C)C(C)(C)C,0%
3,COC(=O)N[C@H](C(=O)N[C@@H](Cc1ccccc1)C[C@H](O)[C@H](Cc1ccc(-c2ccccn2)cc1)NC(=O)[C@@H](NC(=O)OC)C(C)(C)C)C(C)(C)C,7%

# System: Human immunodeficiency virus 1
# Assay: (§1) Antiviral activity against HIV1 isolate 1 harboring protease L10I, E35D, N37D, M46I, I54V, G57R, L63P, A71V, T74P, I84V, L90M, I93L mutant infected in human MT4 cells assessed as inhibition of virus-induced cell death after 5 days by MTT assay relative to wild type HIV1 pNL4-3
# Format: functional
# Conditions: not given
row,Compound,fold change (FC)
1,COC(=O)N[C@H](C(=O)N[C@@H](Cc1ccccc1)C[C@H](O)[C@H](Cc1ccc(-c2ccc(CO)cc2)cc1)NC(=O)[C@@H](NC(=O)OC)C(C)(C)C)C(C)(C)C,45
2,COC(=O)N[C@H](C(=O)N[C@@H](Cc1ccccc1)C[C@H](O)[C@H](Cc1ccc(-c2ccnc(F)c2)cc1)NC(=O)[C@@H](NC(=O)OC)C(C)(C)C)C(C)(C)C,30
3,COC(=O)N[C@H](C(=O)N[C@@H](Cc1ccccc1)C[C@H](O)[C@H](Cc1ccc(-c2ccc(N)cc2)cc1)NC(=O)[C@@H](NC(=O)OC)C(C)(C)C)C(C)(C)C,45

# System: not listed separately
# Assay: AUC in rat at 5 mg/kg, po
# Format: ADME, organism-based
# Parameters: dose 5 mg/kg, route oral
# Conditions: plasma
# Procedure, shortened: (§2)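 Rats given a single 5 mg/kg oral dose with no ritonavir. Plasma Cmax is reported in μg/mL and AUC in μg h/mL.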
row,Compound,AUC
1,COC(=O)N[C@H](C(=O)N[C@@H](Cc1ccccc1)C[C@H](O)[C@H](Cc1ccc(-c2cnc3ccccc3c2)cc1)NC(=O)[C@@H](NC(=O)OC)C(C)(C)C)C(C)(C)C,30 ng·h/mL
2,COC(=O)N[C@H](C(=O)N[C@@H](Cc1ccccc1)C[C@H](O)[C@H](Cc1ccc(-c2ccccn2)cc1)NC(=O)[C@@H](NC(=O)OC)C(C)(C)C)C(C)(C)C,190 ng·h/mL

# System: not listed separately
# Assay: Oral bioavailability in rat at 5 mg/kg co-administered with 5 mg/kg of CYP3A4 inhibitor ritonavir relative to iv dose without ritonavir co-administration
# Format: ADME, organism-based
# Conditions: in vivo
# Procedure, shortened: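 Rats given 5 mg/kg orally with 5 mg/kg ritonavir. Bioavailability (%) is calculated against an IV dose given without ritonavir.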
row,Compound,bioavailability
1,COC(=O)N[C@H](C(=O)N[C@@H](Cc1ccccc1)C[C@H](O)[C@H](Cc1ccc(-c2cnc3ccccc3c2)cc1)NC(=O)[C@@H](NC(=O)OC)C(C)(C)C)C(C)(C)C,63%
2,COC(=O)N[C@H](C(=O)N[C@@H](Cc1ccccc1)C[C@H](O)[C@H](Cc1ccc(-c2ccc(CO)cc2)cc1)NC(=O)[C@@H](NC(=O)OC)C(C)(C)C)C(C)(C)C,0.3%
3,COC(=O)N[C@H](C(=O)N[C@@H](Cc1ccccc1)C[C@H](O)[C@H](Cc1ccc(-c2ccccn2)cc1)NC(=O)[C@@H](NC(=O)OC)C(C)(C)C)C(C)(C)C,> 100%

# System: not listed separately
# Assay: Cmax in rat at 5 mg/kg, po
# Format: ADME, organism-based
# Parameters: dose 5 mg/kg, route oral
# Conditions: in vivo
# Procedure, shortened: as §2
row,Compound,Cmax
1,COC(=O)N[C@H](C(=O)N[C@@H](Cc1ccccc1)C[C@H](O)[C@H](Cc1ccc(-c2cnc3ccccc3c2)cc1)NC(=O)[C@@H](NC(=O)OC)C(C)(C)C)C(C)(C)C,20 ng/mL
2,COC(=O)N[C@H](C(=O)N[C@@H](Cc1ccccc1)C[C@H](O)[C@H](Cc1ccc(-c2ccccn2)cc1)NC(=O)[C@@H](NC(=O)OC)C(C)(C)C)C(C)(C)C,280 ng/mL

# System: Rattus norvegicus
# Assay: Ratio of AUC in rat at 5 mg/kg, po co-administered with 5 mg/kg CYP3A4 inhibitor ritonavir to AUC in rat at 5 mg/kg, po in the absence of CYP3A4 inhibitor ritonavir
# Format: ADME, organism-based
# Conditions: in vivo
row,Compound,Ratio AUC
1,COC(=O)N[C@H](C(=O)N[C@@H](Cc1ccccc1)C[C@H](O)[C@H](Cc1ccc(-c2ccccn2)cc1)NC(=O)[C@@H](NC(=O)OC)C(C)(C)C)C(C)(C)C,25

# System: not listed separately
# Assay: AUC in rat at 5 mg/kg, po co-administered with 5 mg/kg of CYP3A4 inhibitor ritonavir
# Format: ADME, organism-based
# Conditions: plasma
# Procedure, shortened: (§3)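 Rats given 5 mg/kg orally together with 5 mg/kg ritonavir. Plasma Cmax is reported in μg/mL and AUC in μg h/mL.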
row,Compound,AUC
1,COC(=O)N[C@H](C(=O)N[C@@H](Cc1ccccc1)C[C@H](O)[C@H](Cc1ccc(-c2cnc3ccccc3c2)cc1)NC(=O)[C@@H](NC(=O)OC)C(C)(C)C)C(C)(C)C,1850 ng·h/mL
2,COC(=O)N[C@H](C(=O)N[C@@H](Cc1ccccc1)C[C@H](O)[C@H](Cc1ccc(-c2ccc(CO)cc2)cc1)NC(=O)[C@@H](NC(=O)OC)C(C)(C)C)C(C)(C)C,10 ng·h/mL
3,COC(=O)N[C@H](C(=O)N[C@@H](Cc1ccccc1)C[C@H](O)[C@H](Cc1ccc(-c2ccccn2)cc1)NC(=O)[C@@H](NC(=O)OC)C(C)(C)C)C(C)(C)C,4880 ng·h/mL

# System: Human immunodeficiency virus 1
# Assay: as §1, with “HIV1” for “HIV1 isolate 1”, “I13V, G16A, Q18H, L33F,” for “E35D,”, “G57R, Q61H,I62V,” for “G57R,”, “A71L, I72T, L76V, V77I, V82A, N88G,” for “A71V, T74P, I84V,”
# Format: functional
# Conditions: not given
row,Compound,fold change (FC)
1,COC(=O)N[C@H](C(=O)N[C@@H](Cc1ccccc1)C[C@H](O)[C@H](Cc1ccc(-c2ccc(CO)cc2)cc1)NC(=O)[C@@H](NC(=O)OC)C(C)(C)C)C(C)(C)C,2
2,COC(=O)N[C@H](C(=O)N[C@@H](Cc1ccccc1)C[C@H](O)[C@H](Cc1ccc(-c2ccnc(F)c2)cc1)NC(=O)[C@@H](NC(=O)OC)C(C)(C)C)C(C)(C)C,2
3,COC(=O)N[C@H](C(=O)N[C@@H](Cc1ccccc1)C[C@H](O)[C@H](Cc1ccc(-c2ccc(N)cc2)cc1)NC(=O)[C@@H](NC(=O)OC)C(C)(C)C)C(C)(C)C,7

# System: Liver microsomes
# Assay: Metabolic stability in human liver microsomes assessed as disappearance of the compound after 20 mins in the presence of 0.4 uM CYP3A4 inhibitor ritonavir
# Format: ADME, Microsome
# Conditions: not given
row,Compound,Stability
1,COC(=O)N[C@H](C(=O)N[C@@H](Cc1ccccc1)C[C@H](O)[C@H](Cc1ccc(-c2ccccn2)cc1)NC(=O)[C@@H](NC(=O)OC)C(C)(C)C)C(C)(C)C,Stable

# System: not listed separately
# Assay: Cmax in rat at 5 mg/kg, po co-administered with 5 mg/kg of CYP3A4 inhibitor ritonavir
# Format: ADME, organism-based
# Parameters: dose 5 mg/kg, route oral
# Conditions: in vivo
# Procedure, shortened: as §3
row,Compound,Cmax
1,COC(=O)N[C@H](C(=O)N[C@@H](Cc1ccccc1)C[C@H](O)[C@H](Cc1ccc(-c2cnc3ccccc3c2)cc1)NC(=O)[C@@H](NC(=O)OC)C(C)(C)C)C(C)(C)C,220 ng/mL
2,COC(=O)N[C@H](C(=O)N[C@@H](Cc1ccccc1)C[C@H](O)[C@H](Cc1ccc(-c2ccc(CO)cc2)cc1)NC(=O)[C@@H](NC(=O)OC)C(C)(C)C)C(C)(C)C,10 ng/mL
3,COC(=O)N[C@H](C(=O)N[C@@H](Cc1ccccc1)C[C@H](O)[C@H](Cc1ccc(-c2ccccn2)cc1)NC(=O)[C@@H](NC(=O)OC)C(C)(C)C)C(C)(C)C,1550 ng/mL

# System: Human immunodeficiency virus 1
# Assay: Antiviral activity against wild type HIV1 pNL4-3 infected in human MT4 cells assessed as inhibition of virus-induced cell death after 5 days by MTT assay in presence of 50% human serum
# Format: functional, organism-based
# Conditions: Human immunodeficiency virus 1, pNL4-3, MT4, 120 h
row,Compound,EC50
1,COC(=O)N[C@H](C(=O)N[C@@H](Cc1ccccc1)C[C@H](O)[C@H](Cc1ccc(-c2ccc(CO)cc2)cc1)NC(=O)[C@@H](NC(=O)OC)C(C)(C)C)C(C)(C)C,18 nM
2,COC(=O)N[C@H](C(=O)N[C@@H](Cc1ccccc1)C[C@H](O)[C@H](Cc1ccc(-c2ccnc(F)c2)cc1)NC(=O)[C@@H](NC(=O)OC)C(C)(C)C)C(C)(C)C,7 nM
3,COC(=O)N[C@H](C(=O)N[C@@H](Cc1ccccc1)C[C@H](O)[C@H](Cc1ccc(-c2ccc(N)cc2)cc1)NC(=O)[C@@H](NC(=O)OC)C(C)(C)C)C(C)(C)C,38 nM
4,COC(=O)N[C@H](C(=O)N[C@@H](Cc1ccccc1)C[C@H](O)[C@H](Cc1ccc(-c2ccccn2)cc1)NC(=O)[C@@H](NC(=O)OC)C(C)(C)C)C(C)(C)C,19 nM

# System: Human immunodeficiency virus 1
# Assay: Antiviral activity against wild type HIV1 pNL4-3 infected in human MT4 cells assessed as inhibition of virus-induced cell death after 5 days by MTT assay
# Format: functional, organism-based
# Conditions: Human immunodeficiency virus 1, pNL4-3, MT4, 120 h
# Procedure, shortened: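 EC50 measured against wild-type virus in MT-4 cells, with no human serum added.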
row,Compound,EC50
1,COC(=O)N[C@H](C(=O)N[C@@H](Cc1ccccc1)C[C@H](O)[C@H](Cc1ccc(-c2ccc(CO)cc2)cc1)NC(=O)[C@@H](NC(=O)OC)C(C)(C)C)C(C)(C)C,5 nM
2,COC(=O)N[C@H](C(=O)N[C@@H](Cc1ccccc1)C[C@H](O)[C@H](Cc1ccc(-c2ccnc(F)c2)cc1)NC(=O)[C@@H](NC(=O)OC)C(C)(C)C)C(C)(C)C,2 nM
3,COC(=O)N[C@H](C(=O)N[C@@H](Cc1ccccc1)C[C@H](O)[C@H](Cc1ccc(-c2ccc(N)cc2)cc1)NC(=O)[C@@H](NC(=O)OC)C(C)(C)C)C(C)(C)C,6 nM
4,COC(=O)N[C@H](C(=O)N[C@@H](Cc1ccccc1)C[C@H](O)[C@H](Cc1ccc(-c2ccccn2)cc1)NC(=O)[C@@H](NC(=O)OC)C(C)(C)C)C(C)(C)C,6 nM

# System: not listed separately
# Assay: Metabolic stability in human liver microsomes assessed as disappearance of the compound after 20 mins
# Format: ADME, Microsome
# Conditions: read-out: Drug metabolism
row,Compound,metabolised at 20 min
1,COC(=O)N[C@H](C(=O)N[C@@H](Cc1ccccc1)C[C@H](O)[C@H](Cc1ccc(-c2ccccn2)cc1)NC(=O)[C@@H](NC(=O)OC)C(C)(C)C)C(C)(C)C,40%

# System: Human immunodeficiency virus 1
# Assay: Antiviral activity against HIV1 A17 harboring protease L10F, V32I, M46I, I47V, Q58E and I84V mutant infected in human MT4 cells assessed as inhibition of virus-induced cell death after 5 days by MTT assay relative to wild type HIV1 pNL4-3
# Format: functional
# Conditions: not given
row,Compound,fold change (FC)
1,COC(=O)N[C@H](C(=O)N[C@@H](Cc1ccccc1)C[C@H](O)[C@H](Cc1ccc(-c2ccc(CO)cc2)cc1)NC(=O)[C@@H](NC(=O)OC)C(C)(C)C)C(C)(C)C,2
2,COC(=O)N[C@H](C(=O)N[C@@H](Cc1ccccc1)C[C@H](O)[C@H](Cc1ccc(-c2ccnc(F)c2)cc1)NC(=O)[C@@H](NC(=O)OC)C(C)(C)C)C(C)(C)C,10
3,COC(=O)N[C@H](C(=O)N[C@@H](Cc1ccccc1)C[C@H](O)[C@H](Cc1ccc(-c2ccc(N)cc2)cc1)NC(=O)[C@@H](NC(=O)OC)C(C)(C)C)C(C)(C)C,7
4,COC(=O)N[C@H](C(=O)N[C@@H](Cc1ccccc1)C[C@H](O)[C@H](Cc1ccc(-c2ccccn2)cc1)NC(=O)[C@@H](NC(=O)OC)C(C)(C)C)C(C)(C)C,20

# System: Liver microsomes
# Assay: Metabolic stability in human liver microsomes assessed as disappearance of the compound after 20 mins in the presence of 0.4 uM CYP3A4 inhibitor ritonavir
# Conditions: not given
row,Compound,Stability
1,COC(=O)N[C@H](C(=O)N[C@@H](Cc1ccccc1)C[C@H](O)[C@H](Cc1ccc(-c2ccccn2)cc1)NC(=O)[C@@H](NC(=O)OC)C(C)(C)C)C(C)(C)C,Stable
